Measurements from ChEMBL document CHEMBL1154548, “Synthesis and initial evaluation of novel, non-peptidic antagonists of the alpha(v)-integrins alpha(v)beta(3) and alpha(v)beta(5)” (Bioorg Med Chem Lett, 2009).

Assays:
Integrin alpha-V/beta-3 = Integrin alpha-V/beta-3 (Homo sapiens, UniProt P05106+P06756); assay: Binding affinity to human integrin alphavbeta3 receptor by TRF assay
Method in brief: (§1)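 Wells were coated with αvβ3 or αvβ5 overnight at 4 °C in buffer A (50 mM Tris–HCl pH 7.4, 100 mM NaCl, 1 mM each MgCl₂, CaCl₂, MnCl₂), then blocked with 1% BSA for 1 h at RT. Compound and 20 nM Eu³⁺-vitronectin in buffer A plus DTPA and 0.05% BSA were added for 1 h at RT. Wells were washed, enhancement solution was added for 10 min with shaking, and time-resolved fluorescence was read.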

Integrin alpha-V = Integrin alpha-V (Homo sapiens, UniProt P06756+P18084); assay: Binding affinity to human integrin alphavbeta5 receptor by TRF assay; method in brief: as §1
[1] = target: Integrin alpha-IIb/beta-3 (Homo sapiens, UniProt P05106+P08514); assay: Binding affinity to human integrin […] receptor by TRF assay; type: protein-complex assay
Method in brief: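 Purified αIIbβ3 coated overnight at 4 °C in buffer A (50 mM Tris–HCl pH 7.4, 100 mM NaCl, 1 mM each MgCl₂, CaCl₂, MnCl₂), then blocked with 1% BSA for 1 h at RT. Compound plus 20 nM Eu³⁺-fibrinogen in buffer A with DTPA and 0.05% BSA, 1 h at RT. After washing, enhancement solution was added for 10 min with shaking and time-resolved fluorescence was read.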

HUVEC [2] = assay: Inhibition of FGF-induced HUVEC proliferation after 48 hrs; type: functional, cell-based; conditions: Homo sapiens
Method in brief: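 HUVEC were seeded at 1000 cells/well in complete EBM-2 and cultured 24 h at 37 °C with 5% CO₂. Medium was replaced with EBM-2 containing 2% FBS, 3 ng/mL FGF and compound, and cells were grown a further 48 h. Cells were fixed in glutaraldehyde, stained with crystal violet, destained in acetic acid and read by absorbance at 595. Means of two experiments with SD.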

HUVEC [3] = assay: Inhibition of VEGF-induced HUVEC proliferation after 48 hrs; type: functional, cell-based; conditions: Homo sapiens
HUVEC [4] = assay: Inhibition of HUVEC migration after 4 hrs; type: functional, cell-based; conditions: Homo sapiens
Method in brief: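 Boyden-chamber filters were coated with vitronectin in HEPES/NaCl/divalent-cation buffer for 1 h at 37 °C, then blocked with 2% BSA for 1 h. HUVEC were added to the upper chamber at 20,000/well in migration buffer with or without compound and incubated 4 h at 37 °C. Non-migrated cells were removed; migrated cells were fixed, stained with crystal violet, photographed and quantified. Means of two experiments with SD.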

[5] = Apparent permeability across human Caco-2 cells; type: ADME, cell-based

Integrin alpha-V/beta-3, sequence (P05106 27-788 limits assumed): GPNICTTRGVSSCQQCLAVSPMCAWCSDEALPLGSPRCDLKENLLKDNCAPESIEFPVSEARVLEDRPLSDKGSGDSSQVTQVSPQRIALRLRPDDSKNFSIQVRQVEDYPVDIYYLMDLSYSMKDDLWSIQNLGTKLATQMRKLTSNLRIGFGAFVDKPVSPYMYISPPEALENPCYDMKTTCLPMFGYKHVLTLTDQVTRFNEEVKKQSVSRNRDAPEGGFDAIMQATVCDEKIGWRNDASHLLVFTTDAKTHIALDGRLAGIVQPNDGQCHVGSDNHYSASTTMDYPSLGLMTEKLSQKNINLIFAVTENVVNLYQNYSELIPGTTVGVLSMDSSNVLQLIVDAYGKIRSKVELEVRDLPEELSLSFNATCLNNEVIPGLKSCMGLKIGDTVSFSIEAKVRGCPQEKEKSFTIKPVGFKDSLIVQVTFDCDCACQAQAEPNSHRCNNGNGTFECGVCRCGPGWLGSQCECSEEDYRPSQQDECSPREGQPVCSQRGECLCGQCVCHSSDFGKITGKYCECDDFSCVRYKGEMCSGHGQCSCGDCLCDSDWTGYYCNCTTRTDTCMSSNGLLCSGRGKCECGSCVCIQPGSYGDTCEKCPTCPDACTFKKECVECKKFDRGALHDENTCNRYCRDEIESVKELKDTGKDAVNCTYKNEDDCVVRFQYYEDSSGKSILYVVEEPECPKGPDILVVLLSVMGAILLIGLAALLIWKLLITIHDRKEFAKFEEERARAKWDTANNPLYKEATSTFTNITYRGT
Integrin alpha-V/beta-3, sequence (P06756 31-889 limits assumed): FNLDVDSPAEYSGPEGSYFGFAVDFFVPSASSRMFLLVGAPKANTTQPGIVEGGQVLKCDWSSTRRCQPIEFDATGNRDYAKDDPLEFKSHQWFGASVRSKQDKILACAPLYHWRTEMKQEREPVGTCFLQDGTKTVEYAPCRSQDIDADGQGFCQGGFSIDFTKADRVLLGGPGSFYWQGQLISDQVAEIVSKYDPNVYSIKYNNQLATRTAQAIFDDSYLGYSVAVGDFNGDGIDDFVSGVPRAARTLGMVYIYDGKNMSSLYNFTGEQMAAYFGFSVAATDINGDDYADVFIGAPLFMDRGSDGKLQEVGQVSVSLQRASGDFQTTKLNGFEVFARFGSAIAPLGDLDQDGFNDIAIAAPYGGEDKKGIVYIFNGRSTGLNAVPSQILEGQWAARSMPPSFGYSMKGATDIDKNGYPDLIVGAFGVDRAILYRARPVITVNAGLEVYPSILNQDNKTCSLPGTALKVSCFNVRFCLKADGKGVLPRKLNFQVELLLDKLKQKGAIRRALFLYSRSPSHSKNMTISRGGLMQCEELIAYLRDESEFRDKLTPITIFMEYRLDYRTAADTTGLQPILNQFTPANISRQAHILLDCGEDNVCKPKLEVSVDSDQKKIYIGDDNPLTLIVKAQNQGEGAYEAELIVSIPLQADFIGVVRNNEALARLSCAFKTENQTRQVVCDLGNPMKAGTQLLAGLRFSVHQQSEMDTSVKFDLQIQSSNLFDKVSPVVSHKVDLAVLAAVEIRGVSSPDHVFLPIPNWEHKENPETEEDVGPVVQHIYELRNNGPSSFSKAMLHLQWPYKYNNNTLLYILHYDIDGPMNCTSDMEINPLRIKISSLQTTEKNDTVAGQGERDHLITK
Integrin alpha-V/beta-3, sequence (P06756 891-1048 limits assumed): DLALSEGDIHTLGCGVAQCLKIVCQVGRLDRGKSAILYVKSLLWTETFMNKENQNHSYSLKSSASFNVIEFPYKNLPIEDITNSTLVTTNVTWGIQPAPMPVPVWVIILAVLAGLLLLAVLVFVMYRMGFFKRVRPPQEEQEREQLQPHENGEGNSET
Integrin alpha-IIb/beta-3, sequence (P05106 27-788 limits assumed): as the sequence (P05106 27-788 limits assumed) above
Integrin alpha-IIb/beta-3, sequence (P08514 32-887 limits assumed): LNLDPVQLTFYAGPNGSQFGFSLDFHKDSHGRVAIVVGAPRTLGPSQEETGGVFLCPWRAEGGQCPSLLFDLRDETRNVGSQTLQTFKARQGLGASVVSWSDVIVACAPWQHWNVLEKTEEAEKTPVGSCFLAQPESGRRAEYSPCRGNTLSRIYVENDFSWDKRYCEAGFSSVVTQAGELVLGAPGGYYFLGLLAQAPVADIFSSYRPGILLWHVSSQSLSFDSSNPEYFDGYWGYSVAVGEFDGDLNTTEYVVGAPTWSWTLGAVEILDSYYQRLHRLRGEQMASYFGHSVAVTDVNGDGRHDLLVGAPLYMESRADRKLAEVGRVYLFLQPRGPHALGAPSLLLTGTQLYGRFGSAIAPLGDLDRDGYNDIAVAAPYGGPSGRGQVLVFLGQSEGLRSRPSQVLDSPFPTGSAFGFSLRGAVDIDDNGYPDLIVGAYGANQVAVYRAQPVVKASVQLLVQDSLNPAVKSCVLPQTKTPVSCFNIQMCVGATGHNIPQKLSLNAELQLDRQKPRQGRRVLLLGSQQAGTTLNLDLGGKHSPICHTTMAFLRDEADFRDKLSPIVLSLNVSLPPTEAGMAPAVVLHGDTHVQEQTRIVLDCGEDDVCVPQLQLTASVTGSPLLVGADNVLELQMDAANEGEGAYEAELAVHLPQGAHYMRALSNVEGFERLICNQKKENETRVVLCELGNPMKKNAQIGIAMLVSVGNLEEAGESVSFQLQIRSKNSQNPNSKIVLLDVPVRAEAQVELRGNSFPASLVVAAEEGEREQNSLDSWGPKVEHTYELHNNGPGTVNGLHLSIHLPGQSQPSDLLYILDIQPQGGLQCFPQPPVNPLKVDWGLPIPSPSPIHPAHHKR
Integrin alpha-IIb/beta-3, sequence (P08514 891-1039 limits assumed): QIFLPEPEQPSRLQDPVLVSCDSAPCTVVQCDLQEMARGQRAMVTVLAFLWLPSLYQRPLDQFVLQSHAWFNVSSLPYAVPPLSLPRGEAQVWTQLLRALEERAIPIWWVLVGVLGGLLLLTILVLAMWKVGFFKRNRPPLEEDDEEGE
Integrin alpha-V, sequence (P06756 whole entry, one chain of several): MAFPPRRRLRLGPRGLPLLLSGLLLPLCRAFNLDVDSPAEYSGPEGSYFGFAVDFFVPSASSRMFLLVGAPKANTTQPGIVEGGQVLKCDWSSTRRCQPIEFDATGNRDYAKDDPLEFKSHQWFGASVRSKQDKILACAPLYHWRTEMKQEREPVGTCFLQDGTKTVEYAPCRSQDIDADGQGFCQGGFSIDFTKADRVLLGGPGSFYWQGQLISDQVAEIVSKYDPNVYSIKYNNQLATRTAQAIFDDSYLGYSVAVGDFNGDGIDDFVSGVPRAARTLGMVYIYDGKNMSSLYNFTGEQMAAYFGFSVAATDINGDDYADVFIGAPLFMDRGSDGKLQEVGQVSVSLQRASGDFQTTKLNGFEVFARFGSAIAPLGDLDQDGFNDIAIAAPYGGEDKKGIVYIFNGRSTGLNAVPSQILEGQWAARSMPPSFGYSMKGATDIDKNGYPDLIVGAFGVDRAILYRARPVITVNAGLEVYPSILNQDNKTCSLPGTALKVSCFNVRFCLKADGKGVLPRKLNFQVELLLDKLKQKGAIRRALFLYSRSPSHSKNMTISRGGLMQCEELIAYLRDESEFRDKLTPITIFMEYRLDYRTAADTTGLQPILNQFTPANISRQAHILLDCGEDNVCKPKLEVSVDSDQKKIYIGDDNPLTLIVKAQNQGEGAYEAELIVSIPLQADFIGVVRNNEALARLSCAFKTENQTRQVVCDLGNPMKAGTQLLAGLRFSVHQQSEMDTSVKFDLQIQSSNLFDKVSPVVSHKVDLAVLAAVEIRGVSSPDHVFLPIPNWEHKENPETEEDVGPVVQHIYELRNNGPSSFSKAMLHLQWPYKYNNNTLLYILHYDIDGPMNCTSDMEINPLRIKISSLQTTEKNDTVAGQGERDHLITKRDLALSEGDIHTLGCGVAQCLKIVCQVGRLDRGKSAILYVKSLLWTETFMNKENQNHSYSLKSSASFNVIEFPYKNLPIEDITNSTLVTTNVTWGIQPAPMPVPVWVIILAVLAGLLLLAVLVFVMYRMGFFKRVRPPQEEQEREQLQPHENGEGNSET

Row | IC50 (Integrin alpha-V/beta-3) [nM] | IC50 (Integrin alpha-V) [nM] | IC50 [1] [nM] | Papp [5] [×10⁻⁶ cm/s] | Compound | IC50 (HUVEC [2]) [nM] | IC50 (HUVEC [3]) [nM] | IC50 (HUVEC [4]) [nM]
1 | 230 | 2050 |  |  | Cn1c(N)nc2c(Oc3ccc(C(=O)NCCC(=O)O)cc3)cccc21 |  |  | 
2 | 180 | 4800 | > 10000 |  | Cn1c(N)nc2c(Oc3ccc4c(c3)CN(CCC(=O)O)C4=O)cccc21 |  |  | 
3 | 39 | 600 | > 10000 |  | Cn1c(N)nc2c(Oc3ccc4c(c3)CCN(CCC(=O)O)C4=O)cccc21 |  |  | 
4 | 7 | 310 | 6300 |  | O=C(O)CCN1CCc2cc(Oc3cccc4c3nc3n4CCCN3)ccc2C1=O |  |  | 
5 | 2 | 14 | 167 | 8.96 | O=C(O)CC(c1ccc2c(c1)OCO2)N1CCc2cc(Oc3cccc4c3nc3n4CCCN3)ccc2C1=O (stereo not given) | 2900 | 1100 | 40
6 | 1 | 5 | 323 |  | O=C(O)CC(c1cccnc1)N1CCc2cc(Oc3cccc4c3nc3n4CCCN3)ccc2C1=O (stereo not given) | 1100 | 4300 | 37
7 | 370 | 4300 | > 10000 |  | Cn1c(N)nc2c(Oc3ccc4c(c3)CCCN(CCC(=O)O)C4=O)cccc21 |  |  | 
8 |  |  |  |  | CC(C)[C@@H]1NC(=O)[C@@H](Cc2ccccc2)NC(=O)[C@H](CC(=O)O)NC(=O)CNC(=O)[C@H](CCCN=C(N)N)NC1=O [CYCLORGDFV] | 3100 | 4500 | 530
